Source: ChEMBL document CHEMBL4145527, “Targeting polyamine transport in Trypanosoma cruzi” (Eur J Med Chem, 2018)
Blank lines part the entries; values can stand above or below the molecule they belong to. Calls of active or inactive are those of the source. No cut-off for these calls is given here.

Tests used:
[1] = test system: Leishmania amazonensis; experiment: Antiparasitic activity against Leishmania amazonensis MHOM/Br/75/Josefa promastigotes by light microscopic method; assay type: functional, organism-based
[2] = biological target: T1, Putative amino acid permease/transporter (Trypanosoma cruzi, UniProt D5FGE8); experiment: Inhibition of Trypanosoma cruzi Y epimastigotes PAT assessed as reduction in [3H]--spermidine uptake after 10 mins by liquid scintillation counting method
T1 sequence (D5FGE8 whole entry): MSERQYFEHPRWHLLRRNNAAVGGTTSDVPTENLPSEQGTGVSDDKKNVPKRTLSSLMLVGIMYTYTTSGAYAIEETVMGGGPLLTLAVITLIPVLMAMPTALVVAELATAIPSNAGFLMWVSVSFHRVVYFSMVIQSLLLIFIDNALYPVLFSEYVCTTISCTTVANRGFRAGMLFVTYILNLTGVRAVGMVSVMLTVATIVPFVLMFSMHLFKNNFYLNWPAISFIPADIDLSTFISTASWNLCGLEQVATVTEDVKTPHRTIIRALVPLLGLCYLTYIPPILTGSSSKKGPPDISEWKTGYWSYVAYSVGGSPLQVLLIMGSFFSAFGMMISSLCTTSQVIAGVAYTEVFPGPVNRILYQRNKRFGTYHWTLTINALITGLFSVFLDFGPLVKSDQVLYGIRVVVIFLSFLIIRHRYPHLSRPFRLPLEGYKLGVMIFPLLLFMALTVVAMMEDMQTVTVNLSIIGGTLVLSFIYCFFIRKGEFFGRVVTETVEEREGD
In short: (§1)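 Y-strain epimastigotes from BHT culture were washed twice in PBS. 10^7 cells in PBS-2% glucose were given [3H]-putrescine (5 µM) or [3H]-spermidine (15 µM), 0.4 µCi, with inhibitor at 0–30 µM, later narrowed. Incubation was 10 min at 28 °C or 37 °C, stopped with ice-cold buffer and washed; pellets went to scintillation counting. Nonspecific uptake was taken with a 100-fold molar excess of substrate. IC50 was fit by nonlinear regression.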

[3] = biological target: T1, Putative amino acid permease/transporter; experiment: Inhibition of Trypanosoma cruzi Y epimastigotes PAT assessed as reduction in [3H]-putrescine uptake after 10 mins by liquid scintillation counting method; in short: as §1
[4] = biological target: T2, Putative amino acid permease/transporter (Trypanosoma cruzi) (UniProt D5FGE8); experiment: Inhibition of Trypanosoma cruzi Y epimastigotes PAT assessed as reduction in [3H]-putrescine uptake up to 30 uM after 10 mins by liquid scintillation counting method; in short: as §1
T2 sequence (whole entry): T1 sequence (D5FGE8 whole entry)

[5] = biological target: T2, Putative amino acid permease/transporter (Trypanosoma cruzi); experiment: Inhibition of Trypanosoma cruzi Y epimastigotes PAT assessed as reduction in [3H]--spermidine uptake up to 30 uM after 10 mins by liquid scintillation counting method; in short: as §1
[6] = test system: Trypanosoma cruzi; experiment: Potentiation of benznidazole-induced trypanopcidal activity against Trypanosoma cruzi Y epimastigotes at 20 uM after 96 hrs by Neubauer chamber or MTS dye based assay; assay type: functional
In short: (§2)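 Epimastigotes were treated with 30 µM benznidazole alone or with 20 µM polyamine conjugate, for up to 96 h at 28 °C. Parasites were counted (Neubauer or MTS) at 24, 48, 72 and 96 h. Potentiation is the fold change in benznidazole potency with versus without the conjugate.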

[7] = test system: Trypanosoma cruzi; experiment: Ratio of IC50 for Trypanosoma cruzi Y epimastigotes to IC50 for Trypanosoma cruzi Y trypamastigotes; assay type: functional
[8] = test system: Trypanosoma cruzi; experiment: Trypanopcidal activity against Trypanosoma cruzi Y epimastigotes after 48 hrs by Neubauer chamber or MTS dye based assay; assay type: functional, organism-based
In short: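 Y-strain epimastigotes, 10^7 cells/well in BHT (pH 7, 10% FCS, hemin), were exposed to 0–100 µM compound at 28 °C for 48 h. Growth was counted in a Neubauer chamber or by MTS. IC50 is 50% viability relative to untreated control, by nonlinear regression; at least triplicate, three independent assays.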

[9] = test system: HL-60; experiment: Cytotoxicity against human HL60 cells; assay type: cell-based
[10] = biological target: T1, Putative amino acid permease/transporter; experiment: Inhibition of Trypanosoma cruzi Y trypamastigotes PAT assessed as reduction in [3H]--spermidine uptake after 10 mins by liquid scintillation counting method
In short: (§3)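 Trypomastigotes came from infected VERO cells. 10^7 washed parasites in PBS-2% glucose were given [3H]-putrescine or [3H]-spermidine (0.4 µCi) plus inhibitor for 10 min at 28 °C or 37 °C. The reaction was stopped with ice-cold PBS-glucose, washed and scintillation counted. Background was taken with a 100-fold molar substrate excess. IC50 came from logistic dose-response fit.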

[11] = Selectivity index, ratio of IC50 for cytotoxicity against African green monkey Vero cells to IC50 for trypanopcidal activity against Trypanosoma cruzi Y trypamastigotes; assay type: toxicity, cell-based; settings: read-out: Ratio IC50
[12] = test system: Trypanosoma cruzi; experiment: Trypanopcidal activity against Trypanosoma cruzi Y trypamastigotes after 24 hrs by Neubauer chamber or MTS dye based assay; assay type: functional, organism-based
In short: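 Culture-derived trypomastigotes, 10^6 cells/mL, were held at 37 °C for 24 h with compound at 0–2.5 µM. Motility was checked microscopically, and viability was counted by Neubauer chamber or MTS against untreated controls. IC50 was from logistic nonlinear regression.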

[13] = test system: Vero; experiment: Cytotoxicity against African green monkey Vero cells assessed as reduction in cell viability after 24 hrs by crystal violet staining based assay; settings: Chlorocebus sabaeus
In short: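 VERO cells (MEM, 10% heat-inactivated FCS, 37 °C, 5% CO2) were seeded at 10^4 cells/well and treated 24 h with compound at 0–50 µM; PBS served as negative control. Cells were fixed 15 min, stained with 0.5% crystal violet, and absorbance read at 570 nm. IC50 was from nonlinear regression.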

[14] = biological target: T1, Putative amino acid permease/transporter; experiment: Inhibition of Trypanosoma cruzi Y trypamastigotes PAT assessed as reduction in [3H]-putrescine uptake after 10 mins by liquid scintillation counting method; in short: as §3
[15] = test system: Trypanosoma cruzi; experiment: Potentiation of benznidazole-induced trypanopcidal activity against Trypanosoma cruzi Y epimastigotes at 20 uM after 24 hrs by Neubauer chamber or MTS dye based assay; assay type: functional; in short: as §2
[16] = test system: Trypanosoma cruzi; experiment: Trypanopcidal activity against Trypanosoma cruzi Y trypamastigotes infected in African green monkey Vero cells treated for 5 days by Neubauer chamber or MTS dye based assay; assay type: functional, organism-based; settings: 120 h
In short: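 VERO cells infected with trypomastigotes were exposed to compound at 0–2.5 µM for five days. Trypomastigote burst was scored after six days of infection. IC50 was obtained by nonlinear regression of dose-response.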

[17] = test system: Trypanosoma cruzi; experiment: Potentiation of benznidazole-induced trypanopcidal activity against Trypanosoma cruzi Y epimastigotes at 20 uM after 72 hrs by Neubauer chamber or MTS dye based assay; assay type: functional; in short: as §2
[18] = test system: Trypanosoma cruzi; experiment: Potentiation of benznidazole-induced trypanopcidal activity against Trypanosoma cruzi Y epimastigotes at 20 uM after 48 hrs by Neubauer chamber or MTS dye based assay; assay type: functional; in short: as §2

IC50 [1]: 144 µM
SMILES: NCCC(=O)CN

IC50 [2]: 13.3 µM | IC50 [3]: 3.98 µM | inhibition [4]: Active | inhibition [5]: Active
SMILES: NCCCCNCCCCNCc1c2ccccc2cc2ccccc12

IC50 [2]: 8.78 µM | IC50 [3]: 5.02 µM | inhibition [4]: Active | IC50 [10]: 4.86 µM | IC50 [14]: 4.94 µM | inhibition [5]: Active
SMILES: Cl.Cl.NCCCCNCc1c2ccccc2cc2ccccc12
fold change (FC) [6]: 11.2 | Ratio IC50 [7]: 37 | IC50 [8]: 17 µM | IC50 [9]: 20 µM | selectivity ratio [11]: 12.7 | IC50 [12]: 0.46 µM | IC50 [13]: 5.86 µM | fold change (FC) [15]: 1.5 | IC50 [16]: 0.52 µM | fold change (FC) [17]: 6.2 | fold change (FC) [18]: 1.9

IC50 [3]: 2.43 µM | inhibition [4]: Active
SMILES: CCCCCCCCCCCCCCCC(=O)NCCCCC(N)C(=O)NCCCNCCCCNCCCN (centres undefined)
